Measurements from different studies.
Lines come from different studies, so protocols differ.
Cell line: MCF7
Read-out: cell growth or viability

CC(=NNC(=O)c1ccccc1Cl)c1ccc(Nc2nnc(-c3ccc(Cl)cc3)c3ccccc23)cc1 — cell death (MTT; 0.625 µM): 0.177%
C=CC(=O)NC1CCN(c2ncc3ncnc(Nc4ccc(Oc5ccc6c(c5)ncn6C)c(C)c4)c3n2)CC1 — EC50: 5.22 µM
CCOC(=O)c1nn(-c2cccc(Cl)c2)/c(=N/N=C(\C)c2ccc(NC(=O)c3ccccc3)cc2)s1 — viability (MTT; 1.25 µM): 2.59%
C[C@@H]1CC[C@@H]([C@](C)(O)CNCc2cccc3ccccc23)[C@H](OCc2ccccc2)C1 — inhibition (MTT; 30 µM, 72 h): 92.2%
CCOC(=O)c1nn(-c2cccc(Cl)c2)/c(=N/N=C(\C)c2ccc(NC(=O)c3ccc(Cl)cc3)cc2)s1 — viability (MTT; 0.312 µM): 10.3%
COc1cccc2c1C(=O)c1c(O)c3c(c(O)c1C2=O)C[C@@](O)(C(=O)CO)C[C@@H]3O[C@H]1C[C@H](N)[C@H](O)[C@H](C)O1 — inhibition (MTT; 100 µM, 48 h): 96.8%
C=C(C)[C@@H]1CC[C@@H](C)C[C@H]1OCc1ccc(OC)cc1 — inhibition (MTT; 30 µM, 72 h): 37.7%
Cc1ccc(-c2cc(-c3ccc(Cl)cc3)c3c(=O)[nH]c(=O)[nH]c3n2)cc1 — IC50 (MTT; 48 h): 9.67 µM
CC(=NNC(N)=S)c1ccc(Nc2nnc(-c3ccc(Cl)cc3)c3ccccc23)cc1 — cell death (MTT; 1.25 µM): 94.5%
CC(=O)c1nn(-c2ccccc2Cl)/c(=N/N=C(\C)c2ccc(NC(=O)c3ccccc3)cc2)s1 — viability (MTT; 5 µM): 6.17%
C[C@@H]1CC[C@@H]([C@](C)(O)CNCc2cccc(F)c2)[C@H](OCc2ccccc2)C1 — inhibition (MTT; 30 µM, 72 h): 95.6%
O=C(Nc1ccc(Oc2nnc(-c3ccc(Cl)cc3)c3ccccc23)cc1)c1cccc([N+](=O)[O-])c1 — cell death (MTT; 5 µM): 92.1%
C[C@@H]1CC[C@@H]([C@](O)(CNCc2cccc3ccccc23)COCc2ccccc2)[C@H](OCc2ccccc2)C1 — inhibition (MTT; 10 µM, 72 h): 81.1%
CC(=NNC(=O)c1ccccc1)c1ccc(Nc2nnc(-c3ccc(Cl)cc3)c3ccccc23)cc1 — viability (MTT; 5 µM, 24 h): 5.18%
C[C@@H]1CC[C@@H]([C@](C)(O)CNCc2ccccc2)[C@H](OCc2ccccc2)C1 — inhibition (MTT; 30 µM, 72 h): 98%
COC(=O)COc1c(Cc2cc(C(C)(C)CC(C)(C)C)cc(-n3nc4ccccc4n3)c2OCC(=O)OC)cc(C(C)(C)CC(C)(C)C)cc1-n1nc2ccccc2n1 — GI50 (MTT): 3.18 µM
O=C(Nc1ccccc1)Nc1ccc(Oc2nnc(-c3ccc(Cl)cc3)c3ccccc23)cc1 — viability (MTT; 78 nM, 24 h): 96.4%
Cc1nc(NC(=O)N2CCC[C@H]2C(N)=O)sc1-c1ccnc(C(C)(C)C(F)(F)F)c1 — EC50 (5 days): 0.177 µM
CC(=NNC(=S)Nc1ccccc1)c1ccc(Nc2nnc(-c3ccc(Cl)cc3)c3ccccc23)cc1 — cell death (MTT; 0.625 µM): 43%
CC(=O)c1nn(-c2ccc(C)cc2)/c(=N/N=C(\C)c2ccc(NC(=O)c3ccccc3)cc2)s1 — viability (MTT; 0.156 µM): 9.14%
